p97 inhibitor: human p97 ATPase inhibition. P55072. recombinant p97 ATPase, Kinase-Glo ATP luminescence, 3 h. inhibition, % at 8 µM. hit rate 0.42% among 220,000; in the data active = inhibition above about 15%;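 also: 0% = DMSO vehicle and 100% = wells lacking enzyme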
Hck Nef HTS: human Hck-Nef kinase inhibition | P08631 | Recombinant Hck-YEEI plus Nef, Z-Lyte FRET kinase assay | inhibition, % at 20 µM | hit rate 0.68% among 220,000;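 active = Hck-Nef kinase inhibition above about 50%, limit read from the data; inactive = inhibition below that limit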;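 also: 0% = DMSO with Hck plus Nef and 100% = Hck alone without Nef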
Target sequence (P08631 whole entry, looked up): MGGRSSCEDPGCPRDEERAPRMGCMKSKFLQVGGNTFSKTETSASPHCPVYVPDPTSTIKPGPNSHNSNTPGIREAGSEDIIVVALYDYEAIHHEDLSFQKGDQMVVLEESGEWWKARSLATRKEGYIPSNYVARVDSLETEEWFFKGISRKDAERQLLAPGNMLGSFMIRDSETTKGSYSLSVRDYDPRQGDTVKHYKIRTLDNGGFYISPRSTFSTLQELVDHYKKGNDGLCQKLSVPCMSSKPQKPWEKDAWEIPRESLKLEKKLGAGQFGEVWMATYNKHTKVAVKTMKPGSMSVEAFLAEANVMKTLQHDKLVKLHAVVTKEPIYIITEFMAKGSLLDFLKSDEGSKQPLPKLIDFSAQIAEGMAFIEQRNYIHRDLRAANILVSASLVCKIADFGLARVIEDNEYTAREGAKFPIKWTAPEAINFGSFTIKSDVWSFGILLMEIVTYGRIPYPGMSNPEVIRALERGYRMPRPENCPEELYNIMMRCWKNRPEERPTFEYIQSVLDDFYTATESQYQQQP
RanGTP-Imp inh: disruptors of Ran-importin-beta complex formation – biochemical, FRET, CFP-Ran, YFP-importin-beta, homogeneous, primary screen. hit rate 1.1% among 300,000. inhibition, % (test concentration not listed). cell-free CFP-Ran/YFP-importin-beta FRET ratio;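 active = more than half of the replicate wells show a fall in the fluorescence ratio signal beyond about 16%, limit read from the data, passing the limit was not always enough; inconclusive = exactly half of the replicate wells pass the set limit; inactive = fewer than half of replicates pass the limit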;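 also: 0% = DMSO wells and 100% = Ran loaded with GDP instead of GTP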
Runt-SMMHC FRET: blocks binding of human RUNX1 Runt domain to CBFb-SMMHC; hit rate 0.74% among 220,000; Cerulean-Runt/Venus-CBFb-SMMHC FRET ratio 530/480, 1 h; inhibition, % at 20 µM; Q01196+Q13951;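 active = mean inhibition across duplicate retests at 20 µM reaching about 50%, limit read from the data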;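 also: 0% = DMSO wells and 100% = wells with excess untagged CBFb-SMMHC; inhibitors lower the FRET ratio by blocking Runt binding to CBFb-SMMHC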
Runt-CBFb FRET: blocks binding of human RUNX1 Runt domain to CBFb; Q01196+Q13951; Cerulean-Runt/Venus-CBFb FRET ratio 530/480, 1 h; inhibition, % at 20 µM; hit rate 0.46% among 220,000; AID 1496;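 active = inhibition over about 50% at 20 µM in the single-dose screen, limit read from the data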;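 also: 0% = DMSO wells and 100% = excess unlabeled CBFb competitor control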
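test system = Cerulean-tagged RUNX1 Runt domain (FRET donor) fusion protein | reagent = Venus-CBFb binding partner, 100 nM | incubation = protein complex preformed 1 h, compound exposure 1 h, room temperature, dark | detection = FRET fluorescence | read-out basis = loss of energy transfer signal | controls = 5 µM unlabeled CBFb as full-inhibition high control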
TbHK1 inh: T. brucei hexokinase 1 inhibition. hit rate 0.11% among 220,000. recombinant TbHK1, G6PDH-coupled NADH A340. inhibition, % at 10 µM. AID 1430;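 active = inhibition of 50% or more in the single-dose primary screen; inactive = inhibition below 50%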
YIC counter: counter-screen for RanGTP-importin-beta inhibitors: YIC FRET probe; shares compounds with RanGTP-Imp inh; Purified YIC probe, intramolecular FRET ratio YFP/CFP; IC50, µM; hit rate 40% among 1,000; AID 435026;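 active = fitted half-maximal inhibitory concentration no more than tenfold above the top dose tested; inconclusive = flat fit with 30 to 70% activity, or poor fit; inactive = half-maximal concentration beyond tenfold above the top dose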
* marks the source's active call; other numbers are inactive results; ? = inconclusive; . = no result given. Most compounds without a hit are left out; they make up all but 2.1% or so of the library.

SMILES	p97 inhibitor	Hck Nef HTS	RanGTP-Imp inh	Runt-SMMHC FRET	Runt-CBFb FRET	TbHK1 inh	YIC counter
COc1ccc(/C=C2\SC(=S)N(CC(=O)OCC(=O)Nc3ccc(C)cc3Cl)C2=O)cc1	0	9	18*	-31	-12	-6	>50
O=C(COC(=O)C12CC3CC(CC(Br)(C3)C1)C2)Nc1cccnc1Cl	1	23	-1	-3	0	-2	.
Cc1cccn2c(=O)c(/C=C(\C#N)S(=O)(=O)c3ccccc3)c(N3CCCCC3)nc12	4	22	-2	-60	-27	-13	.
COc1c2ccccc2nc2ccccc12	.	.	41*	.	.	.	14*
COc1ccc(/C(O)=C2/C(=O)C(=O)N(c3ncccn3)C2c2ccc(F)cc2)cc1 (configuration not stated)	6	12	-3	-1	-1	-35	.
COc1ccc(N2C(=O)c3ccccc3NC2c2cccnc2)cc1 (configuration not stated)	5	41	16*	3	0	-9	>50
O=C(c1cc(COc2ccc(F)cc2Cl)on1)N1CCCC(c2ccccc2)C1 (configuration not stated)	-8	26	18*	2	-3	13	>50
O=S(=O)(c1ccc(NC(=S)NCc2ccncc2)cc1)N1CCCCC1	7	5	3	-1	3	-4	.
Cc1cccc(C2=NN(c3ccc(Br)cc3)[C@@H](C(=O)N3CCOC3=O)[C@@H]2c2ccc(F)cc2)c1	-4	1	18*	56	18	-17	35*
CCN(C(=O)CN1C(=O)S/C(=C\C=C\c2ccccc2)C1=O)C1CCS(=O)(=O)C1 (configuration not stated)	.	.	0	.	.	.	.
CCCOC(=O)CSC1=C(C#N)C(c2ccccc2OC)C(C#N)C(=O)N1 (configuration not stated)	1	9	26*	1	3	-7	>50
O=C(Cc1cc(=O)oc2cc(O)ccc12)N[C@@H](Cc1c[nH]c2ccccc12)C(=O)O	.	.	21*	.	.	.	>50
CCN(CC(=O)Nc1c(F)cccc1F)C(=O)CNC(=O)C1CCCCC1	.	.	5	.	.	.	.
COc1cccc(CN2C(=O)c3ccccc3S2(=O)=O)c1	.	.	0	.	.	.	.
COc1cc2c(cc1OC)CN(Cc1cc(=O)oc3c(C)c(C)ccc13)CC2	1	4	20*	-41	-17	-13	>50
O=[N+]([O-])c1ccc(S(=O)(=O)Nc2nnc(C3CCCCC3)s2)cc1	.	.	20*	.	.	.	>50
COc1cc(C(=O)N2CCCN(c3nc4cc(C)ccc4cc3C#N)CC2)cc(OC)c1OC	.	.	52*	44	4	.	15*
Cc1cc(C)c(S(=O)(=O)NC2CC(C)(C)NC(C)(C)C2)cc1Br	.	.	-1	.	.	.	.
COc1ccc(C(=O)Nc2sc3c(c2C#N)CCN(C(C)=O)C3)cc1	0	26	42*	62*	41	-16	>50
COc1cccc(/C=N/NC(=O)COc2cccc3cccnc23)c1O	2	-1	-2	20	6	-4	.
Cc1ccc(-c2csc(NC(=O)c3cccc(C)c3)c2C(=O)O)cc1	.	.	0	.	.	.	.
CC(NCc1cccs1)C(=O)NC1CCCCC1 (configuration not stated)	7	16	17*	0	0	0	>50
Oc1ccc(-c2[nH]ncc2-c2cccc3cccnc23)c(O)c1	5	0	17*	2	0	2	>50
COC(=O)c1cc2c(=O)n3ccccc3nc2n(C)c1=N	.	.	.	42	13	.	.
O=C(CCN1C(=O)C2CCCCC2C1=O)Nc1nc(-c2ccccc2)cs1 (configuration not stated)	-6	5	?	2	1	0	.
SMILES	p97 inhibitor	Hck Nef HTS	RanGTP-Imp inh	Runt-SMMHC FRET	Runt-CBFb FRET	TbHK1 inh	YIC counter
CN1CCN(C(=O)c2ccccc2Nc2ccc(SC(F)F)cc2)CC1	-4	20	19*	2	0	-10	>50
COc1ccc([N+](=O)[O-])c(S(=O)(=O)c2ccc(Cl)cc2)n1	8	-11	3	23	37	0	.
COc1ccc(CNc2ccc3c(c2)ncn3-c2ccccc2OC)cc1	1	-1	29*	7	6	4	>50
COc1ccc(C(C)=O)cc1COc1ccccc1[N+](=O)[O-]	3	20	-3	-1	1	-4	.
O=c1ccc2cc3ccoc3cc2o1	.	.	3	.	.	.	.
N/C(=N\OC(=O)/C=C/c1ccccc1)c1ccccn1	-5	-48	0	0	1	-3	.
O=C(Nc1ccccc1C(=O)Nc1ccncc1)c1ccccc1	.	.	1	.	.	.	.
Cc1ccc(OCc2nnc(SCC(=O)CC(=O)Nc3ccccc3)o2)cc1	1	1	27*	3	-4	-5	>50
CCOC(=O)c1c(NC(=O)CSc2nc3ccc(OC)cc3[nH]2)sc2c1CC(C)(C)NC2(C)C	.	.	8	.	.	.	.
Cc1c(C#N)c2ncn(CCCN(C)C)c(=O)c2n1-c1ccccc1	4	0	0	2	-2	-8	.
C=CCNC(=O)c1cccc(OC2CCN(CC(C)(C)C)CC2)c1	.	.	18*	.	.	.	>50
Cc1cnc(=O)[nH]c1SCC(=O)c1ccc(F)cc1	.	.	16*	.	.	.	>50
O=C(NCC1CCCN1S(=O)(=O)c1ccccc1)C(=O)NC1CC1 (configuration not stated)	.	.	-1	.	.	.	.
O=C1COc2ccc(C(=O)/C=C/c3ccccc3)cc2N1	1	6	1	4	0	-10	.
CSCC(C)N1CCC(N2CCC(C(=O)NCc3ccccn3)CC2)CC1 (configuration not stated)	.	.	19*	.	.	.	>50
CN1CCN(c2ccc(S(=O)(=O)N3CCCCC3)cc2NC(=O)Cc2ccc(Cl)cc2)CC1	3	0	40*	-2	-4	-6	>50
Cc1c(CCC(=O)NC2CC2)c(=O)oc2c(C)c(O)ccc12	.	.	27*	.	.	.	20*
O=c1cc(N2CCc3ccccc3C2)[nH]c(=O)n1C1CCCCC1	2	0	54*	2	0	-4	>50
CC(C)CN(Cc1c(O)ccc2ccccc12)CC(C)C	-2	-4	20*	-2	8	9	>50
Cc1cccc(Nc2ccncc2S(N)(=O)=O)c1	.	.	4	.	.	.	.
CCOC(=O)C/C(=N\Nc1ncnc2ccccc12)c1ccccc1	.	.	23*	.	.	.	>50
Cc1cccc(NC(=O)c2cc(=O)c3ccccc3o2)c1	.	.	1	.	.	.	.
COC(=O)CC(=O)CSc1nc2c(cc1C#N)CCC2	-1	4	4	32	49	-15	.

Assay outcomes deposited in PubChem BioAssay by several laboratories.
